ChEMBL document CHEMBL2086248, “Synthesis of some novel 1-(2-naphthyl)-2-(imidazol-1-yl)ethanone oxime ester derivatives and evaluation of their anticonvulsant activity” (Eur J Med Chem, 2012)
Active and inactive are the calls of the source.

Columns and labels:
Mus musculus [1] = assay: Neurotoxicity in mouse assessed as motor impairment at 30 mg/kg, ip after 0.5 hrs by rotarod test; type: toxicity, organism-based; parameters: dose 30 mg/kg, route intraperitoneal; conditions: in vivo
In short: (§1)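 Swiss albino mice (20-24 g) were dosed ip with a suspension in 30% aqueous PEG 400 and tested 0.5 h or 4 h later. They were placed on a knurled wooden rod 1 inch in diameter, rotating at 6 rpm. Toxicity meant failure to stay on the rod for at least 1 min in each of three trials. Scored as number toxic/number tested (4 mice at 0.5 h, 2 at 4 h).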

Mus musculus [2] = assay: Neurotoxicity in mouse assessed as motor impairment at 100 mg/kg, ip after 0.5 hrs by rotarod test; type: toxicity, organism-based; parameters: dose 100 mg/kg, route intraperitoneal; conditions: in vivo; in short: as §1
Mus musculus [3] = assay: Neurotoxicity in mouse assessed as motor impairment at 300 mg/kg, ip after 0.5 hrs by rotarod test; type: toxicity, organism-based; parameters: dose 300 mg/kg, route intraperitoneal; conditions: in vivo; in short: as §1
Mus musculus [4] = assay: Neurotoxicity in mouse assessed as motor impairment at 30 mg/kg, ip after 4 hrs by rotarod test; type: toxicity, organism-based; parameters: dose 30 mg/kg, route intraperitoneal; conditions: in vivo; in short: as §1
Mus musculus [5] = assay: Neurotoxicity in mouse assessed as motor impairment at 100 mg/kg, ip after 4 hrs by rotarod test; type: toxicity, organism-based; parameters: dose 100 mg/kg, route intraperitoneal; conditions: in vivo; in short: as §1
Mus musculus [6] = assay: Neurotoxicity in mouse assessed as motor impairment at 300 mg/kg, ip after 4 hrs by rotarod test; type: toxicity, organism-based; parameters: dose 300 mg/kg, route intraperitoneal; conditions: in vivo; in short: as §1
Mus musculus [7] = assay: Anticonvulsant activity in mouse assessed as protection against maximal electroshock-induced seizures at 30 mg/kg, ip after 0.5 hrs; type: functional, organism-based; parameters: dose 30 mg/kg
In short: (§2)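 Swiss albino mice (20-24 g) received an ip suspension in 30% aqueous PEG 400 and were tested 0.5 h and 4 h after dosing. Shock was delivered through corneal electrodes from a constant current unit, with 0.9% saline dropped into the eyes first. Protection meant abolition of the hind limb tonic extension. Scored as number protected/number tested, one mouse per dose and time.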

Mus musculus [8] = assay: Anticonvulsant activity in mouse assessed as protection against maximal electroshock-induced seizures at 100 mg/kg, ip after 0.5 hrs; type: functional, organism-based; parameters: dose 100 mg/kg; in short: as §2
Mus musculus [9] = assay: Anticonvulsant activity in mouse assessed as protection against maximal electroshock-induced seizures at 300 mg/kg, ip after 0.5 hrs; type: functional, organism-based; parameters: dose 300 mg/kg; in short: as §2
Mus musculus [10] = assay: Anticonvulsant activity in mouse assessed as protection against maximal electroshock-induced seizures at 30 mg/kg, ip after 4 hrs; type: functional, organism-based; parameters: dose 30 mg/kg; in short: as §2
Mus musculus [11] = assay: Anticonvulsant activity in mouse assessed as protection against maximal electroshock-induced seizures at 100 mg/kg, ip after 4 hrs; type: functional, organism-based; parameters: dose 100 mg/kg; in short: as §2
Mus musculus [12] = assay: Anticonvulsant activity in mouse assessed as protection against maximal electroshock-induced seizures at 300 mg/kg, ip after 4 hrs; type: functional, organism-based; parameters: dose 300 mg/kg; in short: as §2
Mus musculus [13] = assay: Anticonvulsant activity in mouse assessed as protection against subcutaneous pentylenetetrazole-induced seizures at 30 mg/kg, ip after 0.5 hrs; type: functional, organism-based; parameters: dose 30 mg/kg
In short: (§3)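 Swiss albino mice (20-24 g) were dosed ip with a suspension in 30% aqueous PEG 400 and challenged 0.5 h or 4 h later. Protection meant no threshold seizure (clonic spasms lasting at least 5 s). Scored as number protected/number tested, one mouse per dose and time.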

Mus musculus [14] = assay: Anticonvulsant activity in mouse assessed as protection against subcutaneous pentylenetetrazole-induced seizures at 100 mg/kg, ip after 0.5 hrs; type: functional, organism-based; parameters: dose 100 mg/kg; in short: as §3
Mus musculus [15] = assay: Anticonvulsant activity in mouse assessed as protection against subcutaneous pentylenetetrazole-induced seizures at 300 mg/kg, ip after 0.5 hrs; type: functional, organism-based; parameters: dose 300 mg/kg; in short: as §3
Mus musculus [16] = assay: Anticonvulsant activity in mouse assessed as protection against subcutaneous pentylenetetrazole-induced seizures at 30 mg/kg, ip after 4 hrs; type: functional, organism-based; parameters: dose 30 mg/kg; in short: as §3
Mus musculus [17] = assay: Anticonvulsant activity in mouse assessed as protection against subcutaneous pentylenetetrazole-induced seizures at 300 mg/kg, ip after 4 hrs; type: functional, organism-based; parameters: dose 300 mg/kg; in short: as §3
Mus musculus [18] = assay: Anticonvulsant activity in mouse assessed as protection against subcutaneous pentylenetetrazole-induced seizures at 100 mg/kg, ip after 4 hrs; type: functional, organism-based; parameters: dose 100 mg/kg; in short: as §3

SMILES	Activity (Mus musculus [1])	Activity (Mus musculus [2])	Activity (Mus musculus [3])	Activity (Mus musculus [4])	Activity (Mus musculus [5])	Activity (Mus musculus [6])	Activity (Mus musculus [7])	Activity (Mus musculus [8])	Activity (Mus musculus [9])	Activity (Mus musculus [10])	Activity (Mus musculus [11])	Activity (Mus musculus [12])	Activity (Mus musculus [13])	Activity (Mus musculus [14])	Activity (Mus musculus [15])	Activity (Mus musculus [16])	Activity (Mus musculus [17])	Activity (Mus musculus [18])
COc1ccccc1C(=O)O/N=C(\Cn1ccnc1)c1ccc2ccccc2c1	Non-toxic	Non-toxic	Non-toxic	Non-toxic	Non-toxic	Non-toxic	inactive	Active	Active	Active	Active	Active	inactive	Active	Active	inactive	inactive	inactive
Cc1ccccc1C(=O)O/N=C(\Cn1ccnc1)c1ccc2ccccc2c1	Non-toxic	Non-toxic	Non-toxic	Non-toxic	Non-toxic	Non-toxic	inactive	inactive	Active	inactive	inactive	Active	inactive	inactive	inactive	inactive	inactive	inactive
NC(=O)N1c2ccccc2C=Cc2ccccc21 [CARBAMAZEPINE]	Non-toxic	Non-toxic	Toxic	Non-toxic	Non-toxic	Non-toxic	Active	Active	Active	inactive	Active	Active	inactive	inactive	Active	inactive	Active	Active
O=C(O/N=C(\Cn1ccnc1)c1ccc2ccccc2c1)c1ccccc1Cl	Non-toxic	Non-toxic	Non-toxic	Non-toxic	Non-toxic	Non-toxic	inactive	Active	Active	inactive	inactive	inactive	inactive	inactive	inactive	inactive	inactive	inactive
CCC(=O)O/N=C(\Cn1ccnc1)c1ccc2ccccc2c1.Cl	Non-toxic	Non-toxic	Non-toxic	Non-toxic	Non-toxic	Non-toxic	inactive	Active	Active	inactive	inactive	inactive	inactive	inactive	Active	inactive	inactive	inactive
COc1cccc(C(=O)O/N=C(\Cn2ccnc2)c2ccc3ccccc3c2)c1	Non-toxic	Non-toxic	Non-toxic	Non-toxic	Non-toxic	Non-toxic	inactive	inactive	Active	inactive	inactive	inactive	inactive	inactive	inactive	inactive	inactive	inactive
Cc1cccc(C(=O)O/N=C(\Cn2ccnc2)c2ccc3ccccc3c2)c1	Non-toxic	Non-toxic	Non-toxic	Non-toxic	Non-toxic	Non-toxic	inactive	inactive	inactive	inactive	inactive	inactive	inactive	inactive	Active	inactive	Active	inactive
Cc1ccc(C(=O)O/N=C(\Cn2ccnc2)c2ccc3ccccc3c2)cc1	Non-toxic	Non-toxic	Non-toxic	Non-toxic	Non-toxic	Non-toxic	inactive	Active	Active	inactive	inactive	inactive	inactive	Active	Active	inactive	Active	inactive
O=C(O/N=C(\Cn1ccnc1)c1ccc2ccccc2c1)c1cccc([N+](=O)[O-])c1	Non-toxic	Non-toxic	Non-toxic	Non-toxic	Non-toxic	Non-toxic	inactive	inactive	inactive	inactive	inactive	Active	inactive	inactive	inactive	inactive	inactive	inactive
Cl.O=C(O/N=C(\Cn1ccnc1)c1ccc2ccccc2c1)c1ccc(-c2ccccc2)cc1	Non-toxic	Non-toxic	Non-toxic	Non-toxic	Non-toxic	Non-toxic	inactive	inactive	inactive	inactive	inactive	Active	inactive	inactive	inactive	inactive	inactive	inactive
O=C(O/N=C(\Cn1ccnc1)c1ccc2ccccc2c1)c1ccccc1	Non-toxic	Non-toxic	Non-toxic	Non-toxic	Non-toxic	Non-toxic	inactive	Active	Active	Active	Active	Active	inactive	inactive	inactive	inactive	Active	inactive
CCCCC(=O)O/N=C(\Cn1ccnc1)c1ccc2ccccc2c1.Cl	Non-toxic	Non-toxic	Non-toxic	Non-toxic	Non-toxic	Non-toxic	Active	Active	Active	inactive	inactive	inactive	inactive	inactive	inactive	inactive	inactive	inactive
